High-throughput results: PubChem, several laboratories
EBI2 block: blocks human EBI2 receptor beta-arrestin signaling; EBI2 beta-arrestin recruitment, luminescence, 7a,25-OHC stimulated; inhibition, % at 5 µM; actives 0.81% (n = 360,000); AID 651636; in the data active = inhibition above about 38%;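 also: enzyme fragment complementation signal reports receptor beta-arrestin coupling in cells; 0% = agonist plus DMSO wells and 100% = wells without agonist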
Target sequence (P32249 whole entry, looked up, the tested form may be a part): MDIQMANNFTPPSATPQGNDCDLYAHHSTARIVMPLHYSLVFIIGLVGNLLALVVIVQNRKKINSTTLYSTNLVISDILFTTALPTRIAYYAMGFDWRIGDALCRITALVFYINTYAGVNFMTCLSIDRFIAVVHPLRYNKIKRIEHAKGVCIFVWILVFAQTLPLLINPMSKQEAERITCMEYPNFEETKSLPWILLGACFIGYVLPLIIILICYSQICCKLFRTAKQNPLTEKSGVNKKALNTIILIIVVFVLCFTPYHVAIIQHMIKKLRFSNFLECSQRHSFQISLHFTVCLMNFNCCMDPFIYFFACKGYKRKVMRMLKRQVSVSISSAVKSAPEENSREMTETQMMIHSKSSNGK
Myeloid diff MLP: myeloid differentiation induction | ER-HoxA9 myeloid progenitors, lysozyme-GFP differentiation, flow cytometry | calls only at 10 µM | actives 1% (n = 360,000) | AID 624256;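 active = normalized GFP-positive differentiation at or above the plate's own cutoff, the solvent-only control mean plus 3 SD; inconclusive = no clear call, values can overlap the other calls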;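 also: cells exposed to compound for four days before flow analysis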
Exocytosis inh: blocks lytic granule exocytosis; TALL-104 LAMP-1 surface exposure, flow cytometry; cells stimulated with thapsigargin and PMA; actives 0.66% (n = 360,000); AID 651702; inhibition, % at 10 µM;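 active = inhibition above about 55%, limit read from the data; inconclusive = no clear call, values can overlap the other calls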
MC4R antagonist: human MC4R antagonism in cAMP assay | MC4R-expressing cells, MTII-stimulated cAMP, LANCE TR-FRET | inhibition, % at 6.5 µM | actives 0.48% (n = 360,000);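 active = inhibition above its plate's cutoff, the mean of tested wells on that plate plus 3 SD, cut at about 29% in these data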;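 also: 0% = Melanotan II alone and 100% = Melanotan II plus saturating MCL0020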
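Material: U2OS-MC4R stable cell line | Reagent: Melanotan II challenge after compound preincubation | Doses: One concentration, 6.5 µM nominal | Incubation: 30-min compound preincubation, 1-h Melanotan II challenge, 1-h detection, room temperature | Signal: TR-FRET cAMP assay | Replicates: One well per compound, no replicates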
MC4R barr agon: activates human MC4R beta-arrestin recruitment | U2OS MC4R beta-arrestin complementation, luminescence; percent of melanotan II response, DMSO zero | activation, % at 8.9 µM | actives 0.98% (n = 360,000);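 active = activation above a per-plate cutoff, the mean activation of sample wells on that plate plus 3 SD, cut at about 8% in these data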
* = called active by the depositor. A selection: hits, their analogues and other compounds. The true share with any hit is near 3.7%.

`CCn1nc(/C=C/c2ccccc2)nc2c(=O)n(C)c(=O)nc1-2` gave EBI2 block 24, Myeloid diff MLP inconclusive, Exocytosis inh 88*, MC4R antagonist -34 and MC4R barr agon 1.
`CCN(CC)c1ccc(/C=C2\C(=O)NC(=S)N(c3ccc(OC)cc3OC)C2=O)o1` gave EBI2 block 6, Myeloid diff MLP active, Exocytosis inh 7, MC4R antagonist -18 and MC4R barr agon -3.
Screening O=C(Nc1cccc(Br)c1)c1c(O)c2c(n(Cc3ccccc3)c1=O)CCCC2 returned EBI2 block 1, Myeloid diff MLP active, Exocytosis inh -2, MC4R antagonist 1 and MC4R barr agon 0.
`Nc1c(C(=O)NCc2ccco2)c2nc3ccccc3nc2n1Cc1ccc(F)cc1` gave EBI2 block -1, Myeloid diff MLP active, Exocytosis inh 3, MC4R antagonist -10 and MC4R barr agon 0.
For CCOC(=O)c1cccc([P+](=O)O)c1 the results were EBI2 block -9, Myeloid diff MLP inactive, Exocytosis inh 3, MC4R antagonist 9 and MC4R barr agon 2.
CC(O)(CS(=O)(=O)c1cccc(C(F)(F)F)c1)C(=O)Nc1cccc(C(F)(F)F)c1 (stereo not given) was read as EBI2 block 6, Myeloid diff MLP inactive, Exocytosis inh -1, MC4R antagonist 4 and MC4R barr agon 10.0*.
`CCOP(=O)(OCC)/C(C#N)=C/c1ccoc1` gave EBI2 block -2, Myeloid diff MLP inactive, Exocytosis inh 1, MC4R antagonist -1 and MC4R barr agon -2.
`CN1C(=O)/C(=C/c2cccn2-c2ccc3ccccc3c2)C(=O)NC1=S` gave EBI2 block 25, Myeloid diff MLP inactive, Exocytosis inh 98*, MC4R antagonist 16 and MC4R barr agon -1.
Screening N#Cc1ccc(CN2Cc3ccccc3-n3nncc3C2)cc1 returned EBI2 block -1, Myeloid diff MLP inactive, Exocytosis inh -3, MC4R antagonist -3 and MC4R barr agon 1.
`COc1ccc2c3c([nH]c2c1)C(C)=NCC3` gave EBI2 block 3, Myeloid diff MLP active, Exocytosis inh 1, MC4R antagonist 4 and MC4R barr agon 0.
Screening Cc1ccc(OP(N)(=O)Oc2ccc(C)cc2)cc1 returned EBI2 block -3, Myeloid diff MLP inactive, Exocytosis inh -4, MC4R antagonist 7 and MC4R barr agon -1.
For CCn1ccnc1CN1CCCC(C(=O)c2ccc(SC)cc2)C1 (stereo not given) the results were EBI2 block -14, Myeloid diff MLP active, Exocytosis inh -13, MC4R antagonist -9 and MC4R barr agon 1.
For COc1ccc(N2C(=O)/C(=C/c3ccc(N(C)C)o3)C(=O)NC2=S)cc1 the results were EBI2 block -1, Myeloid diff MLP inactive, Exocytosis inh 5, MC4R antagonist -5 and MC4R barr agon 1.
`C=C1C(=O)O[C@@H]2C[C@@H](C)[C@@H]3C=CC(=O)[C@@]3(C)[C@@H](O)[C@H]12` gave EBI2 block 57*, Myeloid diff MLP inconclusive, Exocytosis inh 3, MC4R antagonist -25 and MC4R barr agon -1.
`CC(C)Oc1ccc(CCN)cc1Cl` gave EBI2 block -7, Myeloid diff MLP inactive, Exocytosis inh 5, MC4R antagonist -1 and MC4R barr agon 0.
`O=C(c1cccc2ccccc12)C1CCCN(C2CCC2)C1` (stereo not given) gave EBI2 block 5, Myeloid diff MLP inactive, Exocytosis inh 6, MC4R antagonist 11 and MC4R barr agon -3.
O=C1NC(=O)N(CCc2ccc(F)cc2)C(=O)/C1=C/c1ccco1 was read as EBI2 block 5, Myeloid diff MLP inactive, Exocytosis inh 8, MC4R antagonist 18 and MC4R barr agon -1.
CCN(CC)c1ccc(/C=C/[N+](=O)[O-])cc1 was read as EBI2 block 0, Myeloid diff MLP inactive, Exocytosis inh 71*, MC4R antagonist -16 and MC4R barr agon -1.
`CCCCOc1ccc(CCN)cc1Cl` gave EBI2 block -15, Myeloid diff MLP inactive, Exocytosis inh -3, MC4R antagonist 5 and MC4R barr agon 8.3*.
`CCN(CC)c1ccc(/C=C2\C(=O)NC(=S)N(C)C2=O)o1` gave EBI2 block 7, Myeloid diff MLP active, Exocytosis inh -6, MC4R antagonist -31 and MC4R barr agon -2.
`CCC(c1nnnn1Cc1ccccc1)N1CCC(n2c(=O)[nH]c3ccccc32)CC1` (stereo not given) gave EBI2 block -52, Myeloid diff MLP inactive and Exocytosis inh 8.
Screening CCN(CC)c1ccccc1 returned EBI2 block 1, Myeloid diff MLP inactive, Exocytosis inh -1, MC4R antagonist 8 and MC4R barr agon -3.
CCCCCn1c(=O)c(C(=O)Nc2ncccc2C)c(O)c2ccccc21 was read as EBI2 block -11, Myeloid diff MLP inconclusive, Exocytosis inh -4, MC4R antagonist 6 and MC4R barr agon 1.
For N=c1c[n+](C2CCCCC2)[n-]o1 the results were EBI2 block 1, Myeloid diff MLP inactive, Exocytosis inh -1, MC4R antagonist 4 and MC4R barr agon -1.
For Nc1c(C(=O)NCc2ccco2)c2nc3ccccc3nc2n1Cc1ccccc1 the results were EBI2 block 19, Myeloid diff MLP inactive, Exocytosis inh 22, MC4R antagonist -8 and MC4R barr agon 0.
Screening Cc1cc(C)cc(N2C(=O)NC(=O)/C(=C\c3cccn3-c3ccccc3)C2=O)c1 returned EBI2 block 3, Myeloid diff MLP inactive, Exocytosis inh 26, MC4R antagonist 16 and MC4R barr agon -2.
For CCn1nc(-c2cccs2)nc2c(=O)n(C)c(=O)nc1-2 the results were EBI2 block 26, Myeloid diff MLP inconclusive, Exocytosis inh 79*, MC4R antagonist -38 and MC4R barr agon 1.
Screening O=C(c1cc2c(s1)-c1ccccc1OC2)N1CCC2(CC1)OCCO2 returned EBI2 block 88*, Myeloid diff MLP inactive, Exocytosis inh 5, MC4R antagonist -15 and MC4R barr agon -2.
Screening O=C(c1ccccc1F)N1CCC2(CC1)OCCO2 returned EBI2 block -6, Myeloid diff MLP inactive, Exocytosis inh -15, MC4R antagonist 11 and MC4R barr agon 1.
`CCOC(=O)c1ccc2[nH]c(-c3ccc(S(=O)(=O)F)cc3)cc(=O)c2c1` gave EBI2 block -5, Myeloid diff MLP active, Exocytosis inh 7, MC4R antagonist 15 and MC4R barr agon 0.
Screening O=C1NC(=O)N(CCc2ccc(F)cc2)C(=O)/C1=C/c1cccs1 returned EBI2 block 14, Myeloid diff MLP inactive, Exocytosis inh 80*, MC4R antagonist -14 and MC4R barr agon 1.
Screening O=C(O)CSC(=S)N1CC2CC(C1)c1cccc(=O)n1C2 (stereo not given) returned EBI2 block -1, Myeloid diff MLP inactive, Exocytosis inh -5, MC4R antagonist -2 and MC4R barr agon -1.
